The values that follow come from publication PMC4291291 (European journal of medicinal chemistry, 2014).

Broadly, the half-life is how long it takes for the measured level to halve. A higher half-life goes with slow decline. For orientation: MIC means the lowest concentration found to suppress growth. A lower MIC goes with a more susceptible organism.

Values after ≈ are worked out from the molar mass of the structure shown.

Data set [1] can be described thus: Stability in human plasma at 37 °C. The format is in vitro ADME.
For data set [2], the system named is bioactivity of mevalonate. The note with it: 200 μM concentration; cited from earlier work.
In data set [3] the test system is Streptococcus pyogenes (GAS 5448). Kind of data set: MIC against additional organisms. It counts as cell-based.
In data set [4] the test system is Streptococcus agalactiae (GBS COH1). Kind of data set: MIC against additional organisms. It counts as cell-based.
Data set [5] relates to Staphylococcus aureus (TCH1516). Kind of data set: MIC against additional organisms. The format is cell-based.
In data set [6] the test system is vancomycin resistant Enterococcus (VRE). The data set is described as follows: MIC against additional organisms. The format is cell-based.
A further data set relates to E. coli K12. The data set is described as follows: MIC against additional organisms. It counts as cell-based.
Data set [7] in a line: Stability of ester promoiety in deuterated PBS buffer. It counts as physicochemical. An outline of the steps: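 Deuterated PBS pH 7.4 in D2O (NaCl 137 mM, KCl 2.7 mM, Na2HPO4 10.1 mM, KH2PO4 1.8 mM). Test compound (1.0 mg, 4 μmol) dissolved in 800 μL of this buffer in an NMR tube and held at 37 °C. 1H NMR taken at 30 min, 1 h, 4 h, 24 h and 48 h. Decomposition judged from the integration ratio of impurity to parent signals.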

In data set [8] the test system is Streptococcus pneumoniae strain TIGR4. The data set is described as follows: Minimal inhibitory concentration. The format is cell-based.
The nature of another data set: Stability in PBS buffer. The format is physicochemical. The note with it: pH 7.4. An outline of the steps:
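Test compound (10 mM acetonitrile stock, diluted 1:10) incubated in PBS pH 7.4 at 37 °C. Aliquots were taken at various times and injected directly onto HPLC with UV detection; run twice per compound. t1/2 = ln(2)/b, where b is the slope of ln(remaining parent fraction) versus time (one-phase decay).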

Data set [9] in a line: Enantiomeric ratio during incubation with human plasma. It counts as in vitro ADME. The note with it: Chiral Cel OD-H. The procedure, abridged:
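Test compound (100 mM acetonitrile stock) added to human plasma, which was diluted with distilled water and pre-warmed 5 min, then incubated at 37 °C. At t1/4 and t1/2, portions were quenched with acetonitrile and run on HPLC with a Chiral Cel OD-H column; LC/MS also used. Ratio taken from each enantiomer's peak integration.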

A further data set has as its system human MK. The note with it: at concentrations that effectively inhibit the S. pneumoniae system; cited from earlier work.
A short description of data set [10]: Stability of prospective decomposition intermediates of 23 in PBS buffer. It counts as physicochemical.
A further data set concerns RAW murine macrophages. The data set is described as follows: General cytotoxicity by lactate dehydrogenase. It counts as cell-based. The note with it: concentrations up to 1.6 mM, 24 h.
Data set [11] concerns HaCaT human keratinocytes. The data set is described as follows: General cytotoxicity by lactate dehydrogenase. The format is cell-based. The note with it: concentrations up to 1.6 mM, 24 h.
The mark [12] stands for this setting: Streptococcus pneumoniae, TIGR4, 24 h.
Setting [13] is: t1/2 (min) of carbonate analogues in human plasma, footnote a: hydrolysis occurred only at carbonate promoieties.
Where [14] appears, read: t1/2 (min) of benzyl amide and ester analogues in human plasma, footnote a: hydrolysis occurred only at the acetyl promoiety.

In turn, `CC(O)(CCO)CC(=O)NCc1c(F)c(F)c(F)c(F)c1F` (stereo not shown) [compound 34, 3,5-Dihydroxy-3-methyl-N-((perfluorophenyl)methyl)pentanamide] yielded a half-life in [1] (half-life in human plasma) above 120 min.
Take 6-fluoromevalonate: the “block of the related bioactivity of mevalonate” value in data set [2] is recorded as “completely blocks”.
Regarding `CC1(C)S[C@@H]2[C@H](NC(=O)Cc3ccccc3)C(=O)N2[C@H]1C(=O)O` [penicillin G, reference compound], the MIC in data set [3] (Streptococcus pyogenes) was below 12.5 µM; in data set [4] (Streptococcus agalactiae), below 12.5 µM; in data set [5] (Staphylococcus aureus), below 12.5 µM; in [6] (Enterococcus, VRE), below 12.5 µM; with E. coli K12 (Escherichia coli, K12), below 12.5 µM.
As for `CCOC(=O)CC(O)(CF)CCOC(C)=O` (stereo not shown) [38c, Ethyl 5-acetoxy-3-(fluoromethyl)-3-hydroxypentanoate], in [7] (deuterated PBS buffer pH 7.4, 37 °C, 48 h, 1H NMR integration ratio), the “decomposition after 48 h” value is “less than 5%”. In data set [7] (deuterated PBS buffer, pH 7.4), the half-life was above 2880 min. In data set [8] (setting [12]), the MIC is above 1600 µM.
Turning to `O=C(CC1(CF)CCOC(=O)O1)OCc1ccccc1` (stereo not shown) [compound 16, Benzyl 2-(4-(fluoromethyl)-2-oxo-1,3-dioxan-4-yl)acetate], the half-life in the data set “Stability in PBS buffer” was 1500 min. Further, in data set [8] (S. pneumoniae, THB medium), the “antibacterial activity against S. pneumoniae (in words)” value (“antibacterial activity” for short) was “generally inactive”. In data set [8] (setting [12]), this compound registered an MIC above 1600 µM.
`CC1(CC(=O)NCc2ccccc2)CCOC(=O)O1` (stereo not shown) [10b, N-Benzyl-2-(4-methyl-2-oxo-1,3-dioxan-4-yl)acetamide]: the half-life at 4 mM in [1] (setting [13]) stood at 8 min. The “integration ratio of each enantiomer” value in data set [9] (at 4 min) is reported as 48/52; in data set [9] (at 8 min), 46/54.
On to `CC1(CC(=O)Oc2ccccc2)CCOC(=O)O1` (stereo not shown) [9a, Phenyl 2-(4-methyl-2-oxo-1,3-dioxan-4-yl)acetate], for which the half-life at 4 mM in data set [1] (setting [13]) was below 3 min.
On to `CN[C@H](CC(C)C)C(=O)N[C@H]1C(=O)N[C@@H](CC(N)=O)C(=O)N[C@H]2C(=O)N[C@H]3C(=O)N[C@H](C(=O)N[C@H](C(=O)O)c4cc(O)cc(O)c4-c4cc3ccc4O)[C@H](O)c3ccc(c(Cl)c3)Oc3cc2cc(c3O[C@@H]2O[C@H](CO)[C@@H](O)[C@H](O)[C@H]2O[C@H]2C[C@](C)(N)[C@H](O)[C@H](C)O2)Oc2ccc(cc2Cl)[C@H]1O` [vancomycin, reference compound], for which the MIC in data set [3] (Streptococcus pyogenes) is below 12.5 µM; in [4] (Streptococcus agalactiae), below 12.5 µM; in [5] (Staphylococcus aureus) it was below 12.5 µM; in [6] (Enterococcus, VRE) it was below 12.5 µM; against E. coli K12 (Escherichia coli, K12), below 12.5 µM.
Take `C[C@@](O)(CCOP(=O)(O)OP(=O)(O)O)CC(=O)O` [DPM, 5-diphosphomevalonate]: the “inhibition of human MK” value in the data set with human MK is reported as “not inhibited”.
With `O=C(CC1(CF)CCOC(=O)O1)OCc1ccc(F)cc1` (stereo not shown) [18a, 4-Fluorobenzyl 2-(4-(fluoromethyl)-2-oxo-1,3-dioxan-4-yl)acetate], the half-life in the data set “Stability in PBS buffer” was 1560 min. The “antibacterial activity” value in data set [8] (S. pneumoniae, THB medium) was “generally inactive”. In data set [8] (setting [12]), this compound returned an MIC above 1600 µM.
As for `CC(=O)OCCC(O)(CF)CC(=O)NCc1ccccc1` (stereo not shown) [38a, 5-(Benzylamino)-3-(fluoromethyl)-3-hydroxy-5-oxopentyl acetate], in data set [1] (setting [14]), the half-life at 4 mM was 20 to 30 min. The compound further displayed an MIC in [8] (setting [12]) above 1600 µM.
Take `CC1(CC(=O)OCc2ccccc2)CCOC(=O)O1` (stereo not shown) [compound 4, Benzyl 2-(4-methyl-2-oxo-1,3-dioxan-4-yl)acetate]: the half-life in the data set “Stability in PBS buffer” is above 2880 min. This compound gave a half-life at 4 mM in data set [1] (setting [13]) of 4 min. The “integration ratio of each enantiomer” value was 35/65 in data set [9] (at 2 min) and 41/59 in data set [9] (at 4 min).
In the data set “Stability in PBS buffer”, `O=C(CC1(CF)CCOC(=O)O1)OCc1ccc(F)cc1F` (stereo not shown) [18b, 2,4-Difluorobenzyl 2-(4-(fluoromethyl)-2-oxo-1,3-dioxan-4-yl)acetate] showed a half-life of 1320 min.
Consider `COC(=O)CC(O)(CF)CCOC(C)=O` (stereo not shown) [38b, Methyl 5-acetoxy-3-(fluoromethyl)-3-hydroxypentanoate], for which the MIC in data set [8] (setting [12]) was above 1600 µM.
`O=C(CC1(C(F)(F)F)CCOC(=O)O1)OCc1ccc(F)cc1F` (stereo not shown) [25b, 2,4-Difluorobenzyl 2-(2-oxo-4-(trifluoromethyl)-1,3-dioxan-4-yl)acetate] gave a half-life in the data set “Stability in PBS buffer” of 300 min.
Turning to `O=C(CC1(C(F)(F)F)CCOC(c2ccccc2)O1)NCc1ccccc1` (stereo not shown) [32b, N-Benzyl-2-(2-phenyl-4-(trifluoromethyl)-1,3-dioxan-4-yl)acetamide], the “antibacterial activity” value in data set [8] (S. pneumoniae, THB medium) was “lack activity”. This compound came in with an MIC in data set [8] (setting [12]) above 1600 µM.
The compound `CC1(CC(=O)Nc2ccccc2)CCOC(=O)O1` (stereo not shown) [10a, 2-(4-Methyl-2-oxo-1,3-dioxan-4-yl)-N-phenylacetamide] had a half-life at 4 mM in data set [1] (setting [13]) below 3 min.
In the case of `CC1(CC(=O)Oc2ccc(F)cc2)CCOC(=O)O1` (stereo not shown) [9b, 4-Fluorophenyl 2-(4-methyl-2-oxo-1,3-dioxan-4-yl)acetate], in data set [1] (setting [13]), the half-life at 4 mM was below 3 min.
As for `O=C1CC(O)(C(F)(F)F)CCO1` (stereo not shown) [compound 26, 4-Hydroxy-4-(trifluoromethyl)tetrahydro-2H-pyran-2-one], in [10], the half-life was around 1 min. Moreover, the minimum inhibitory concentration (MIC) in data set [8] (Streptococcus pneumoniae, TIGR4) is 800 µM (≈ 147 µg/mL); in data set [8] (setting [12]), 800 µM (≈ 147 µg/mL); in data set [3] (Streptococcus pyogenes) it was 200 µM (≈ 36.8 µg/mL); in [4] (Streptococcus agalactiae), 800 µM (≈ 147 µg/mL); in data set [5] (Staphylococcus aureus) it was above 1600 µM; in data set [6] (Enterococcus, VRE), above 1600 µM. Besides, the MIC with E. coli K12 (Escherichia coli, K12) was above 1600 µM. The “general cytotoxicity (LDH release vs media alone)” value (in the data set on RAW murine macrophages; in data set [11]) was “No evidence of general cytotoxicity” in each case.
For the compound `CC1(CC(=O)NCc2ccc(F)cc2)CCOC(=O)O1` (stereo not shown) [10c, N-(4-Fluorobenzyl)-2-(4-methyl-2-oxo-1,3-dioxan-4-yl)acetamide], the half-life at 4 mM in [1] (setting [13]) came out at 8 min.
As to `O=C1CC(O)(CF)CCO1` (stereo not shown) [compound 28, 6-fluoromevalolactone], the “potency relative to 6,6,6-trifluoromevalolactone (26)” value in data set [8] (S. pneumoniae MIC ratio) came to 4 fold. The MIC in [8] (S. pneumoniae, THB media) was 200 µM (≈ 29.6 µg/mL); in [8] (S. pneumoniae, THB medium, 24 h, 37 °C, lowest drug concentration that reduced growth by 80% or more) it was 200 µM (≈ 29.6 µg/mL); in data set [3] (Streptococcus pyogenes (GAS 5448)) it was above 1600 µM; in [4] (Streptococcus agalactiae (GBS COH1)) it was above 1600 µM; in data set [5] (Staphylococcus aureus (TCH1516)), above 1600 µM; in data set [6] (vancomycin resistant Enterococcus (VRE)), above 1600 µM. In addition, the MIC against E. coli K12 (E. coli K12) is above 1600 µM.
`O=C(CC1(C(F)(F)F)CCOC(=O)O1)OCc1ccc(F)cc1` (stereo not shown) [25a, 4-Fluorobenzyl 2-(2-oxo-4-(trifluoromethyl)-1,3-dioxan-4-yl)acetate] showed a half-life in “Stability in PBS buffer” of 360 min. Moreover, the “antibacterial activity” value in data set [8] (S. pneumoniae, THB medium) is “marginally active”. Besides, the MIC in [8] (setting [12]) is 1600 µM (≈ 538 µg/mL); in data set [3] (Streptococcus pyogenes) it was above 1600 µM; in [4] (Streptococcus agalactiae) it was above 1600 µM; in [5] (Staphylococcus aureus) it was above 1600 µM; in data set [6] (Enterococcus, VRE), above 1600 µM; against E. coli K12 (Escherichia coli, K12), above 1600 µM. The “general cytotoxicity (LDH release vs media alone)” value (in the data set with RAW murine macrophages; in data set [11]) was “No evidence of general cytotoxicity” each time.
For `O=C(CC1(C(F)(F)F)CCOC(=O)O1)OCc1ccccc1` (stereo not shown) [compound 23, Benzyl 2-(2-oxo-4-(trifluoromethyl)-1,3-dioxan-4-yl)acetate], in “Stability in PBS buffer”, the half-life is 300 min.
`CC(=O)OCCC(C)(O)CC(=O)NCc1c(F)c(F)c(F)c(F)c1F` (stereo not shown) [compound 35, 3-Hydroxy-3-methyl-5-oxo-5-(((perfluorophenyl)methyl)amino)pentyl acetate] yielded a half-life at 4 mM in data set [1] (setting [14]) of 20 to 30 min.
